Test results as given in ChEMBL document CHEMBL1152452, “Modifications incorporated in CpG motifs of oligodeoxynucleotides lead to antagonist activity of toll-like receptors 7 and 9” (2009).
Calls of active or inactive are those of the source. The calls are words filed in the database; no cut-off is given here.

Tests used:
[1] = target: T1, Toll-like receptor 9 (Mus musculus) (UniProt Q9EQU3); assay: Activation of mouse TLR9 expressed in HEK293 cells assessed as NF-kappaB level at 0.1 ug/mL after 18 hrs by reporter gene assay; type: cell-based
T1 sequence (whole entry): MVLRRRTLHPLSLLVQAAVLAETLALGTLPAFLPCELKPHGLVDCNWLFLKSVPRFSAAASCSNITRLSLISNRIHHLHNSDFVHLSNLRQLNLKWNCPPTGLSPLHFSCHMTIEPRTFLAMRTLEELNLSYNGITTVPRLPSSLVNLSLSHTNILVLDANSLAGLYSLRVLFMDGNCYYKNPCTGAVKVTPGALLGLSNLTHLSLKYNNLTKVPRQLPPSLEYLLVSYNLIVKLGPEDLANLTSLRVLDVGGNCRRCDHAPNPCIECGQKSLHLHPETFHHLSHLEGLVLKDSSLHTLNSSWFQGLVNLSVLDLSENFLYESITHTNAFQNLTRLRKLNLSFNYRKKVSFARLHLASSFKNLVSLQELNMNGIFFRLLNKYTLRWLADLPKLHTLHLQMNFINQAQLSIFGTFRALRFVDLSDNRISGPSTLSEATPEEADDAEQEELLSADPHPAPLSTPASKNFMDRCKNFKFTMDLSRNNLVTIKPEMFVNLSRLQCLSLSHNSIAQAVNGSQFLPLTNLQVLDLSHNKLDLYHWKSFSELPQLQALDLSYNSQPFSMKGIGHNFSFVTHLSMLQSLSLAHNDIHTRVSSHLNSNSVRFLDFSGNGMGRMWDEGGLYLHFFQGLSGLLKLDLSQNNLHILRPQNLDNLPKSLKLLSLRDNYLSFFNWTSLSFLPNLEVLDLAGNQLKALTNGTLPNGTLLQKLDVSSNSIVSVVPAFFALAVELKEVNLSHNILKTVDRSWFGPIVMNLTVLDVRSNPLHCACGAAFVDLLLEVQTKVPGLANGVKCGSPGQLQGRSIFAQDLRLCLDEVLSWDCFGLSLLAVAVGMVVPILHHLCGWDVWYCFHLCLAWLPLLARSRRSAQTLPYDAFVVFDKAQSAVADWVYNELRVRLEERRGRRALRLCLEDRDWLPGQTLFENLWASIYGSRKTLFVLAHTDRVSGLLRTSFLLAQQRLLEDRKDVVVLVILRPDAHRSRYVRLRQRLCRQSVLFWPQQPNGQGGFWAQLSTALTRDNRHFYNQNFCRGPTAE
How it was run: (§1)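 HEK293 cells stably expressing mouse TLR9 were transiently transfected with a SEAP reporter for 6 h, then stimulated with ODN at 0.1, 0.3 or 1 μg/mL for 18 h. Reporter expression is given as fold change in NF-κB activity over medium. Representative of two independent experiments.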

[2] = target: T1, Toll-like receptor 9 (Mus musculus); assay: Activation of mouse TLR9 expressed in HEK293 cells assessed as NF-kappaB level at 1 ug/mL after 18 hrs by reporter gene assay; type: cell-based; how it was run: as §1
J774 [3] = assay: Activation of NF-kappaB in mouse J774 cells at 2.5 ug/ml after 1 hr by EMSA; type: cell-based
How it was run: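 Murine J774 macrophages in DMEM with 10% FBS and antibiotics, plated at 5×10^6 cells/well. ODNs were given alone or together for 1 h. For inhibition, the agonist ODN at 0.5 μg/mL was co-incubated with the modified ODN at 2.5 μg/mL. Nuclear extracts were resolved by EMSA on native polyacrylamide gels and read by autoradiography.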

J774 [4] = assay: Inhibition of 5'-CTATCTGACGTTCTCTGT-3'-activated NF-kappaB activity in mouse J774 cells at 2.5 ug/ml after 1 hr by EMSA; type: cell-based
How it was run: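 J774 murine macrophages were grown in DMEM with 10% FBS and antibiotics, plated at 5 × 10^6 cells/well, and co-incubated for 1 h with the agonist ODN (0.5 µg/mL) and test ODN (2.5 µg/mL). Nuclear extracts were prepared and NF-κB binding was analysed by EMSA on native polyacrylamide gels with autoradiography.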

Splenocyte [5] = assay: Immunostimulatory activity in C57BL/6 mouse splenocytes assessed as induction of IL6 secretion at 2 to 10 ug/ml after 24 hrs by sandwich ELISA; type: functional, cell-based
How it was run: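 C57BL/6 splenocytes (mice 5–8 weeks) at 5 × 10^6 cells/mL in RPMI complete medium. ODNs dissolved in PBS were added and the cells incubated at 37 °C for 24 h. Supernatant IL-12 or IL-6 was measured by sandwich ELISA. Runs were done two or three times, in duplicate per concentration.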

Splenocyte [6] = assay: Inhibition of 5'-CTATCTGACGTTCTCTGT-3'-induced IL12 secretion in C57BL/6 mouse splenocytes at 4 ug/ml after 24 hrs by sandwich ELISA; type: functional, cell-based
How it was run: (§2)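 Splenocytes from 5–8-week C57BL/6 mice, 5 × 10^6 cells/mL in RPMI complete medium, were co-incubated with the TLR9 agonist ODN (1 µg/mL) plus test ODN at 1 or 4 µg/mL, or over a concentration series, at 37 °C for 24 h. Supernatant IL-12 or IL-6 was measured by sandwich ELISA. Runs were done in duplicate, with three independent experiments.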

Splenocyte [7] = assay: Inhibition of 5'-CTATCTGACGTTCTCTGT-3'-induced IL6 secretion in C57BL/6 mouse splenocytes at 4 ug/ml after 24 hrs by sandwich ELISA; type: functional, cell-based; how it was run: as §2
Mus musculus [8] = assay: Immunostimulatory activity in C57BL/6 mouse assessed as induction of TNFalpha level in serum at 2 mg/kg, sc after 2 hrs by Luminex multiplex assay; type: functional, organism-based; parameters: dose 2 mg/kg
How it was run: (§3)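 Female C57BL/6 mice, 5–6 weeks old, n = 3, received a single 2 mg/kg subcutaneous ODN injection in the right flank. Blood was taken by retro-orbital bleeding 2 h later. Naive mice served as baseline. Representative of three experiments.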

Mus musculus [9] = assay: Immunostimulatory activity in C57BL/6 mouse assessed as induction of MCP1 level in serum at 2 mg/kg, sc after 2 hrs by Luminex multiplex assay; type: functional, organism-based; parameters: dose 2 mg/kg; how it was run: as §3
Mus musculus [10] = assay: Immunostimulatory activity in C57BL/6 mouse assessed as induction of IL12 level in serum at 2 mg/kg, sc after 2 hrs by sandwich ELISA; type: functional, organism-based; parameters: dose 2 mg/kg; how it was run: as §3
Mus musculus [11] = assay: Immunostimulatory activity in C57BL/6 mouse assessed as inhibition of 5'-CTATCTGACGTTCTCTGT-3'-induced TNFalpha production in serum at 2 mg/kg, sc administered 24 hrs prior to 5'-CTATCTGACGTTCTCTGT-3' challenge measured after 2 hrs by Luminex multiplex assay; type: functional, organism-based; parameters: dose 2 mg/kg
How it was run: (§4)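 C57BL/6 mice received 2 mg/kg ODN sc in one flank. After 24 h, the TLR9 agonist ODN was given at 0.5 mg/kg sc in the opposite flank. Blood was drawn 2 h later and serum cytokines/chemokines were quantified by Luminex multiplex assay. Percent inhibition was taken against the agonist alone. Representative of three experiments.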

Mus musculus [12] = assay: Immunostimulatory activity in C57BL/6 mouse assessed as inhibition of 5'-CTATCTGACGTTCTCTGT-3'-induced KC production in serum at 2 mg/kg, sc administered 24 hrs prior to 5'-CTATCTGACGTTCTCTGT-3' challenge measured after 2 hrs by Luminex multiplex assay; type: functional, organism-based; parameters: dose 2 mg/kg; how it was run: as §4

| Activity [1] | Activity [2] | SMILES | Activity (J774 [3]) | Activity (J774 [4]) | Activity (Splenocyte [5]) | Activity (Splenocyte [6]) | Activity (Splenocyte [7]) | Activity (Mus musculus [8]) | Activity (Mus musculus [9]) | Activity (Mus musculus [10]) | Activity (Mus musculus [11]) | Activity (Mus musculus [12]) |
| --- | --- | --- | --- | --- | --- | --- | --- | --- | --- | --- | --- | --- |
| inactive | inactive | Cc1cn([C@@H]2O[C@H](COP(=O)(S)O[C@H]3C[C@H](n4ccc(N)nc4=O)O[C@@H]3COP(=O)(S)O[C@H]3C[C@H](n4cc(C)c(=O)[nH]c4=O)O[C@@H]3COP(=O)(S)O[C@H]3C[C@H](n4ccc(N)nc4=O)O[C@@H]3COP(=O)(S)O[C@H]3C[C@H](n4cc(C)c(=O)[nH]c4=O)O[C@@H]3COP(=O)(S)O[C@H]3C[C@H](n4cc(C)c(=O)[nH]c4=O)O[C@@H]3COP(=O)(S)O[C@H]3C[C@H](n4cnc5c(=O)[nH]c(N)nc54)O[C@@H]3COP(=O)(S)O[C@H]3C[C@H](n4ccc(N)nc4=O)O[C@@H]3COP(=O)(S)O[C@H]3C[C@H](n4cnc5c(N)ncnc54)O[C@@H]3COP(=O)(S)O[C@H]3C[C@H](n4cnc5c(=O)[nH]c(N)nc54)O[C@@H]3COP(=O)(S)O[C@H]3C[C@H](n4cc(C)c(=O)[nH]c4=O)O[C@@H]3COP(=O)(S)O[C@H]3C[C@H](n4ccc(N)nc4=O)O[C@@H]3COP(=O)(S)O[C@H]3C[C@H](n4cc(C)c(=O)[nH]c4=O)O[C@@H]3COP(=O)(S)O[C@H]3C[C@H](n4cnc5c(N)ncnc54)O[C@@H]3COP(=O)(S)O[C@H]3C[C@H](n4cc(C)c(=O)[nH]c4=O)O[C@@H]3COP(=O)(S)O[C@@H]3C[C@@H](n4ccc(N)nc4=O)O[C@H]3CO)[C@@H](OP(=O)(S)OC[C@H]3O[C@@H](n4cnc5c(=O)[nH]c(N)nc54)C[C@@H]3OP(=O)(S)OC[C@H]3O[C@@H](n4cc(C)c(=O)[nH]c4=O)C[C@@H]3O)[C@H]2O)c(=O)[nH]c1=O (some centres undefined) | inactive | Active | Active | Active | Active | inactive | inactive | inactive | Active | Active |
| inactive | inactive | CO[C@@H]1[C@H](OP(=O)(S)OC[C@H]2O[C@@H](n3cnc4c(=O)[nH]c(N)nc43)C[C@@H]2OP(=O)(S)OC[C@H]2O[C@@H](n3cc(C)c(=O)[nH]c3=O)C[C@@H]2OP(=O)(S)OC[C@H]2O[C@@H](n3cc(C)c(=O)[nH]c3=O)C[C@@H]2OP(=O)(S)OC[C@H]2O[C@@H](n3ccc(N)nc3=O)C[C@@H]2OP(=O)(S)OC[C@H]2O[C@@H](n3cc(C)c(=O)[nH]c3=O)C[C@@H]2OP(=O)(S)OC[C@H]2O[C@@H](n3ccc(N)nc3=O)C[C@@H]2OP(=O)(S)OC[C@H]2O[C@@H](n3cc(C)c(=O)[nH]c3=O)C[C@@H]2OP(=O)(S)OC[C@H]2O[C@@H](n3cnc4c(=O)[nH]c(N)nc43)C[C@@H]2OP(=O)(S)OC[C@H]2O[C@@H](n3cc(C)c(=O)[nH]c3=O)C[C@@H]2O)[C@@H](COP(=O)(S)O[C@H]2C[C@H](n3cnc4c(N)ncnc43)O[C@@H]2COP(=O)(S)O[C@H]2C[C@H](n3cnc4c(=O)[nH]c(N)nc43)O[C@@H]2COP(=O)(S)O[C@H]2C[C@H](n3cc(C)c(=O)[nH]c3=O)O[C@@H]2COP(=O)(S)O[C@H]2C[C@H](n3ccc(N)nc3=O)O[C@@H]2COP(=O)(S)O[C@H]2C[C@H](n3cc(C)c(=O)[nH]c3=O)O[C@@H]2COP(=O)(S)O[C@H]2C[C@H](n3cnc4c(N)ncnc43)O[C@@H]2COP(=O)(S)O[C@H]2C[C@H](n3cc(C)c(=O)[nH]c3=O)O[C@@H]2COP(=O)(S)O[C@H]2C[C@H](n3ccc(N)nc3=O)O[C@@H]2CO)O[C@H]1n1ccc(N)nc1=O (some centres undefined) | inactive | Active | Active | Active | Active | inactive | inactive | inactive | Active | Active |
